Experimental data reported in ChEMBL document CHEMBL4270609, “Purple acid phosphatase inhibitors as leads for osteoporosis chemotherapeutics” (Eur J Med Chem, 2018).
Active and inactive are the calls of the source. No cut-off for these calls is given here.

Key:
[1] = target: T1, Tartrate-resistant acid phosphatase type 5 (Sus scrofa) (UniProt P09889); assay: Inhibition of pig purple acid phosphatase Fe(3)Fe(2) state assessed as enzyme-inhibitor complex at 100 uM using pNPP as substrate by UV/Vis spectrophotometric method
T1 sequence (whole entry): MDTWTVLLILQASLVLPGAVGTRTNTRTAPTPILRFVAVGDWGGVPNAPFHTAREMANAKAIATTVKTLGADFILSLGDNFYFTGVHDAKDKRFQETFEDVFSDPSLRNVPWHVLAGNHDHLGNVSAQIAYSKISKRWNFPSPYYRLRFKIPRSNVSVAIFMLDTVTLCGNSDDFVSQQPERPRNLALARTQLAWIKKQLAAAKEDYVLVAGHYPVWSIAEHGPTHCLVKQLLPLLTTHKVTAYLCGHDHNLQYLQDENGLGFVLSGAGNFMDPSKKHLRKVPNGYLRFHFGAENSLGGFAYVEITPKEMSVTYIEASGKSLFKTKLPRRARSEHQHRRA
In short: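 Used 5 mM pNPP substrate and 12 nM enzyme in 0.1 M acetate pH 4.9 with 25% DMSO at 25 °C. p-Nitrophenol formation was followed at 405 nm; result expressed as percentage inhibition.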

[2] = target: T1, Tartrate-resistant acid phosphatase type 5 (Sus scrofa); assay: Competitive inhibition of pig purple acid phosphatase Fe(3)Fe(2) state assessed as enzyme-inhibitor complex using pNPP as substrate by UV/Vis spectrophotometric method
In short: (§1)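 Pig PAP was from sow uterine fluid and pre-reduced to Fe(III)Fe(II) with 0.77 mM β-mercaptoethanol (10 min, 37 °C); rkbPAP was purified from red kidney beans. Assays ran at 25 °C, pH 4.9 (0.1 M acetate, 25% DMSO) with 12 nM enzyme, pNPP 1–12.5 mM and inhibitor 50–300 μM. p-Nitrophenol was read at 405 nm. Kic and Kiuc came from non-linear fit to the general inhibition equation.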

[3] = target: T2, Fe(3+)-Zn(2+) purple acid phosphatase (Phaseolus vulgaris) (UniProt P80366); assay: Competitive inhibition of red kidney bean purple acid phosphatase Fe(3)Fe(2) state assessed as enzyme-inhibitor complex using pNPP as substrate by UV/Vis spectrophotometric method; in short: as §1
T2 sequence (whole entry): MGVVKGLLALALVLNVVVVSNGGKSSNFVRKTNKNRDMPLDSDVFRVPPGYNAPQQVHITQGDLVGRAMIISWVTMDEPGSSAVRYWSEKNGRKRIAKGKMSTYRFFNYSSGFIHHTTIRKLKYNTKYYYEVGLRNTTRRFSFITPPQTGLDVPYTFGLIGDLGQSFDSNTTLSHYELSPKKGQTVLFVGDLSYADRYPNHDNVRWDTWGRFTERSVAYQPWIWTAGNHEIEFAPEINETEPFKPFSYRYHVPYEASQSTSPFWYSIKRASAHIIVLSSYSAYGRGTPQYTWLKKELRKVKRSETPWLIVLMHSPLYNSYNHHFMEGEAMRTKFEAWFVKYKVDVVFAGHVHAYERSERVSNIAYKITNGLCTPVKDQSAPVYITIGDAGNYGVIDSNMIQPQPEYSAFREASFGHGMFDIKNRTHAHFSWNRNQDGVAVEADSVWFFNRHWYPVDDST

[4] = target: T1, Tartrate-resistant acid phosphatase type 5 (Sus scrofa); assay: Uncompetitive inhibition of pig purple acid phosphatase Fe(3)Fe(2) state assessed as enzyme-substrate-inhibitor complex using pNPP as substrate by UV/Vis spectrophotometric method; in short: as §1
[5] = target: T2, Fe(3+)-Zn(2+) purple acid phosphatase (Phaseolus vulgaris); assay: Uncompetitive inhibition of red kidney bean purple acid phosphatase Fe(3)Fe(2) state assessed as enzyme-substrate-inhibitor complex using pNPP as substrate by UV/Vis spectrophotometric method; in short: as §1

inhibition [1] | Kic [2] | Kic [3] | Structure (SMILES) | further results
– | 630 µM | 920 µM | O=C(O)c1csc(-c2ccccc2Cl)n1 | Kiuc [4]: 350 µM
inactive | – | – | O=C(O)[C@@H]1CSC(c2cccc3ccccc23)N1 (some centres not stated) | –
– | 190 µM | – | O=C(O)c1csc(-c2ccccc2)n1 | –
– | 49 µM | 530 µM | O=C(O)c1csc(-c2ccc(Cl)cc2)n1 | –
inactive | – | – | O=C(O)[C@@H]1CSC(c2ccc(O)cc2)N1 (some centres not stated) | –
– | 120 µM | 400 µM | COc1ccc(-c2nc(C(=O)O)cs2)cc1 | Kiuc [5]: 770 µM
inactive | – | – | COc1ccc(C2N[C@H](C(=O)O)CS2)cc1 (some centres not stated) | –

The remaining lines, values behind:

Structure (SMILES) | inhibition [1] | Kic [2] | Kic [3] | further results
O=C(O)[C@@H]1CSC(c2ccco2)N1 (some centres not stated) | inactive | – | – | –
O=C(O)[C@@H]1CSC(c2c(O)ccc3ccccc23)N1 (some centres not stated) | inactive | – | – | –
O=C(O)[C@@H]1CSC(c2ccccc2)N1 (some centres not stated) | inactive | – | – | –
Cc1ccc(C2N[C@H](C(=O)O)CS2)cc1 (some centres not stated) | inactive | – | – | –
Cc1ccc(-c2nc(C(=O)O)cs2)cc1 | – | 42 µM | 340 µM | –
O=C(O)[C@@H]1CSC(c2ccccc2O)N1 (some centres not stated) | inactive | – | – | –
O=C(O)c1csc(-c2cccc3ccccc23)n1 | – | 33 µM | 185 µM | Kiuc [4]: 110 µM
